Laboratory results reported in ChEMBL document CHEMBL1629534, “Acetic acid derivatives of 3,4-dihydro-2H-1,2,4-benzothiadiazine 1,1-dioxide as a novel class of potent aldose reductase inhibitors” (J Med Chem, 2010).

Each molecule was assayed on Rattus norvegicus (assay: Inhibition of ALR2 in 5-day STZ-induced diabetic Wistar rat model assessed as normalization of elevated sorbitol levels in sciatic nerves at 100 mg/kg/day, po for 5 days). Conditions: not given.
Type: functional, Sciatic nerve
Design: scale not given: the % may be the effect or the level left
Method in brief: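 STZ-diabetic male Wistar rats (ip 55 mg/kg) got compound po in 0.5% CMC-Na for 5 days. Sciatic nerve taken 6 h after last dose, boiled, homogenized in 6% perchloric acid and neutralized. Sorbitol read enzymatically with sorbitol dehydrogenase/NAD+ at pH 9.4, 60 min 37 °C, fluorescence ex 365/em 430 nm. Inhibition = (S-T)/(S-N)×100 against diabetic and nondiabetic controls.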

Point of comparison: `O=C(O)CN1CN(Cc2cc(F)c(F)cc2F)S(=O)(=O)c2cc(F)ccc21`, Activity 68.2%. Against it:
- O=C(O)CN1CN(Cc2cccc([N+](=O)[O-])c2)S(=O)(=O)c2cc(Cl)ccc21 — lower, 45%
- O=C(O)CN1CN(Cc2cccc([N+](=O)[O-])c2)S(=O)(=O)c2cc(F)ccc21 — lower, 43.6%
- O=C(O)CN1CN(Cc2cc(F)c(F)cc2F)S(=O)(=O)c2cc(Cl)ccc21 — lower, 61.5%
- O=C(O)CN1CN(Cc2ccc(Br)cc2F)S(=O)(=O)c2cc(F)ccc21 — lower, 47.3%
- O=C(O)CN1CN(Cc2cc(F)c(F)cc2F)S(=O)(=O)c2cc(Br)ccc21 — lower, 51.2%
- NC(=O)[C@@H]1C[C@]2(NC(=O)NC2=O)c2cc(F)ccc2O1 [FIDARESTAT] — higher, 100%
- O=C(O)CN1CN(Cc2ccc(Br)cc2F)S(=O)(=O)c2cc(Br)ccc21 — lower, 42.4%
- O=C(O)CN1CN(Cc2ccc(Br)cc2F)S(=O)(=O)c2cc(Cl)ccc21 — lower, 60.7%

Each molecule was assayed against Aldo-keto reductase family 1 member A1 (Rattus norvegicus, UniProt P51635) (assay: Inhibition of Wistar rat kidney ALR1 by spectrophotometry). Conditions: not given.
Chain of Aldo-keto reductase family 1 member A1 (P51635 whole entry, looked up): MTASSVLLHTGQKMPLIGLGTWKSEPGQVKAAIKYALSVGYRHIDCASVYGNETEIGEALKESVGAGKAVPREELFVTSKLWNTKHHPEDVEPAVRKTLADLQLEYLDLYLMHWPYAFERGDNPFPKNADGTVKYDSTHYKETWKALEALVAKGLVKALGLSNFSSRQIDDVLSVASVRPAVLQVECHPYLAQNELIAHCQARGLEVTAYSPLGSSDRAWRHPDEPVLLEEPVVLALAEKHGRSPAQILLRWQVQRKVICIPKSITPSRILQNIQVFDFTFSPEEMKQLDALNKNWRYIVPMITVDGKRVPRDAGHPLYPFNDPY
Method in brief: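 ALR1 enzyme extract in 0.1 M sodium phosphate pH 7.2 with NADPH (0.25 mL of 0.12 mM) and compound diluted from DMSO, preincubated 10 min at 37 °C. Started with sodium D-glucuronate (0.25 mL of 20 mM, 1 mL total). Fall in A340 followed for 4 min, corrected for substrate-free rate. Screened at 10^-4 M. IC50 from at least four concentrations, 10^-4 to 10^-8 M, in triplicate.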

Point of comparison: `O=C(O)CN1CN(Cc2cc(F)c(F)cc2F)S(=O)(=O)c2cc(F)ccc21`, IC50 80900 nM. Against it:
- O=C(O)CN1CN(Cc2ccc(C(F)(F)F)cc2)S(=O)(=O)c2cc(Br)ccc21 — within 1.5-fold, 110000 nM
- O=C(O)CN1CN(Cc2ccc(Br)cc2F)S(=O)(=O)c2ccccc21 — within 1.5-fold, 70300 nM
- O=C(O)CN1CN(Cc2cccc([N+](=O)[O-])c2)S(=O)(=O)c2cc(Cl)ccc21 — within 1.5-fold, 82500 nM
- O=C(O)CN1CN(Cc2cccc([N+](=O)[O-])c2)S(=O)(=O)c2cc(F)ccc21 — within 1.5-fold, 61900 nM
- O=C(O)CN1CN(Cc2cc(F)c(F)cc2F)S(=O)(=O)c2cc(Cl)ccc21 — 1.6-fold lower, 50600 nM
- O=C(O)CN1CN(Cc2ccc(Br)cc2F)S(=O)(=O)c2cc(F)ccc21 — 1.5-fold higher, 122000 nM
- O=C(O)CN1CN(Cc2cccc([N+](=O)[O-])c2)S(=O)(=O)c2ccccc21 — within 1.5-fold, 55800 nM
- O=C(O)CN1CN(Cc2cc(F)c(F)cc2F)S(=O)(=O)c2cc(Br)ccc21 — within 1.5-fold, 54100 nM
- O=C(O)CN1CN(Cc2cccc([N+](=O)[O-])c2)S(=O)(=O)c2cc(Br)ccc21 — within 1.5-fold, 103000 nM
- O=C(O)CN1CN(Cc2ccc(Br)cc2F)S(=O)(=O)c2cc(Br)ccc21 — within 1.5-fold, 69400 nM
- O=C(O)CN1CN(Cc2ccc(Br)cc2F)S(=O)(=O)c2cc(Cl)ccc21 — within 1.5-fold, 58900 nM

Each molecule was assayed on Aldehyde reductase, AKR1A1 (Rattus norvegicus) (assay: Inhibition of Wistar rat kidney ALR1 at 0.1 mM by spectrophotometry). Conditions: not given.

Point of comparison: `O=C(O)CN1CN(Cc2ccc(C(F)(F)F)cc2)S(=O)(=O)c2ccccc21`, inhibition 42%. Against it:
- O=C(O)CN1CN(Cc2ccc(C(F)(F)F)cc2)S(=O)(=O)c2cc(F)ccc21 — lower, 40%
- O=C(O)CN1CN(Cc2ccc(C(F)(F)F)cc2)S(=O)(=O)c2cc(Cl)ccc21 — higher, 45%

What follows are molecules tested against Aldo-keto reductase family 1 member B1 (Rattus norvegicus) (UniProt P07943) (assay: Inhibition of Wistar rat lenses ALR2 at 0.1 mM by spectrophotometry). Conditions: Lens of camera-type eye.
Type: tissue-based
Method in brief: (§1)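 ALR2 enzyme extract in 0.1 M sodium phosphate pH 6.2 with NADPH (0.25 mL of 0.10 mM) and compound diluted from DMSO, preincubated 10 min at 32 °C. Started with D,L-glyceraldehyde (0.25 mL of 10 mM, 1 mL total). Fall in A340 followed for 4 min, corrected for substrate-free rate. Screened at 10^-4 M. IC50 from at least four concentrations giving 20-80% inhibition, in triplicate, with 95% CL.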

`O=C(O)CN1CN(Cc2ccc(C(F)(F)F)cc2)c2ccccc2S1(=O)=O` showed an inhibition of 41.3%.

These molecules were tested on Rattus norvegicus (assay: Inhibition of ALR2 in 5-day STZ-induced diabetic Wistar rat model assessed as blood glucose levels at 100 mg/kg/day, po for 5 days (reference value: 22.2 +/- 2.62 mmol/L)). Conditions: not given.
Type: functional

Point of comparison: `O=C(O)CN1CN(Cc2cccc([N+](=O)[O-])c2)S(=O)(=O)c2cc(F)ccc21`, Activity 19.8 mmol/L. Against it:
- O=C(O)CN1CN(Cc2cccc([N+](=O)[O-])c2)S(=O)(=O)c2cc(Cl)ccc21 — lower, 19.7 mmol/L
- O=C(O)CN1CN(Cc2cc(F)c(F)cc2F)S(=O)(=O)c2cc(Cl)ccc21 — lower, 17.9 mmol/L
- O=C(O)CN1CN(Cc2ccc(Br)cc2F)S(=O)(=O)c2cc(F)ccc21 — lower, 17.9 mmol/L
- O=C(O)CN1CN(Cc2cc(F)c(F)cc2F)S(=O)(=O)c2cc(Br)ccc21 — higher, 20.1 mmol/L
- NC(=O)[C@@H]1C[C@]2(NC(=O)NC2=O)c2cc(F)ccc2O1 [FIDARESTAT] — lower, 18.5 mmol/L
- O=C(O)CN1CN(Cc2cc(F)c(F)cc2F)S(=O)(=O)c2cc(F)ccc21 — lower, 18.4 mmol/L
- O=C(O)CN1CN(Cc2ccc(Br)cc2F)S(=O)(=O)c2cc(Br)ccc21 — lower, 18.4 mmol/L
- O=C(O)CN1CN(Cc2ccc(Br)cc2F)S(=O)(=O)c2cc(Cl)ccc21 — lower, 18.2 mmol/L

What follows are molecules tested against Aldo-keto reductase family 1 member B1 (Rattus norvegicus, UniProt P07943) (assay: Inhibition of Wistar rat lenses ALR2 by spectrophotometry). Conditions: not given.
Type: tissue-based, Lens of camera-type eye
Method in brief: as §1

Point of comparison: `O=C(O)CN1CN(Cc2ccc(Br)cc2F)S(=O)(=O)c2ccccc21`, IC50 125 nM. Against it:
- O=C(O)CN1CN(Cc2ccccc2)S(=O)(=O)c2ccccc21 — 810-fold higher, 101000 nM
- O=C(O)CN1CN(Cc2ccc(C(F)(F)F)cc2)S(=O)(=O)c2cc(Br)ccc21 — 5.4-fold higher, 674 nM
- O=C(O)CN1CN(Cc2cccc([N+](=O)[O-])c2)S(=O)(=O)c2cc(Cl)ccc21 — within 1.5-fold, 94 nM
- O=C(O)CN1CN(Cc2cccc([N+](=O)[O-])c2)S(=O)(=O)c2cc(F)ccc21 — within 1.5-fold, 108 nM
- O=C(O)CN1CN(Cc2cc(F)c(F)cc2F)S(=O)(=O)c2ccccc21 — within 1.5-fold, 111 nM
- O=C(O)CN1CN(Cc2cc(F)c(F)cc2F)S(=O)(=O)c2cc(Cl)ccc21 — 3.9-fold lower, 32 nM
- O=C(O)CN1CN(Cc2ccc(Br)cc2F)S(=O)(=O)c2cc(F)ccc21 — within 1.5-fold, 90 nM
- O=C(O)CN1CN(Cc2cccc([N+](=O)[O-])c2)S(=O)(=O)c2ccccc21 — 1.8-fold higher, 219 nM
- O=C(O)CN1CN(Cc2cc(F)c(F)cc2F)S(=O)(=O)c2cc(Br)ccc21 — 2.4-fold lower, 52 nM
- NC(=O)[C@@H]1C[C@]2(NC(=O)NC2=O)c2cc(F)ccc2O1 [FIDARESTAT] — 4.3-fold lower, 29 nM
- O=C(O)CN1CN(Cc2ccc(C(F)(F)F)cc2)S(=O)(=O)c2cc(F)ccc21 — 7.4-fold higher, 931 nM
- O=C(O)CN1CN(Cc2ccc(C(F)(F)F)cc2)S(=O)(=O)c2ccccc21 — 7.8-fold higher, 975 nM
- O=C(O)CN1CN(Cc2cc(F)c(F)cc2F)S(=O)(=O)c2cc(F)ccc21 — 1.9-fold lower, 66 nM
- O=C(O)CN1CN(Cc2cccc([N+](=O)[O-])c2)S(=O)(=O)c2cc(Br)ccc21 — within 1.5-fold, 116 nM
- O=C(O)CN1CN(Cc2ccc(Br)cc2F)c2ccccc2S1(=O)=O — 470-fold higher, 58400 nM
- O=C(O)CN1CN(Cc2ccc(Br)cc2F)S(=O)(=O)c2cc(Br)ccc21 — 1.8-fold lower, 71 nM
- O=C(O)CN1CN(Cc2ccc(C(F)(F)F)cc2)S(=O)(=O)c2cc(Cl)ccc21 — 4.8-fold higher, 595 nM
- O=C(O)CN1CN(Cc2cccc([N+](=O)[O-])c2)c2ccccc2S1(=O)=O — 600-fold higher, 74500 nM
- O=C(O)CN1CN(Cc2cc(F)c(F)cc2F)c2ccccc2S1(=O)=O — 110-fold higher, 14000 nM
- O=C(O)CN1CN(Cc2ccc(Br)cc2F)S(=O)(=O)c2cc(Cl)ccc21 — 3-fold lower, 41 nM
